Test results as given in ChEMBL document CHEMBL1127752, “Synthesis and antitumor activity of novel mitomycin derivatives containing functional groups at the C-6-methyl position” (J Med Chem, 1994).

Tests used:
[1] = tested on: HeLa; assay: In vitro anticellular activity tested against HeLa S3 cells; assay type: functional, cell-based; settings: Homo sapiens
In short: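 HeLa S3 cells seeded on day 0, then exposed to drug for 1 h on day 1; anticellular activity determined by a previously described method.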

[2] = tested on: CCRF S-180; assay: Optimal dose towards sarcoma 180 cells, inoculated subcutaneously to the axillary region of ddY mice; assay type: functional, Mus musculus
In short: (§1)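 Sarcoma 180 cells implanted sc in the axillary region of ddY mice on day 0; compounds given iv on day 1. Tumor volume compared treated versus control (T/C). 50% growth-inhibitory dose calculated from the dose-response curve; optimal dose also recorded.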

[3] = tested on: Mus musculus; assay: Effective dose that gave 50% inhibition of tumor growth was calculated towards sarcoma 180 cells which were inoculated subcutaneously to the axillary region of ddY mice; assay type: functional; settings: Mus musculus, 180, sc; in short: as §1
[4] = tested on: Mus musculus; assay: In vivo antitumor activity against lymphatic leukemia P388 cells sensitive to mitomycin C (MMC) was measured as maximal increase in life span of the treated mice at optimal dose of 50 mg/kg; assay type: functional
[5] = tested on: Mus musculus; assay: In vivo antitumor activity against lymphatic leukemia P388 cells resistant to mitomycin C (MMC) was measured as maximal increase in life span of the treated mice at optimal dose of 25 mg/kg; assay type: functional
[6] = tested on: Mus musculus; assay: In vivo antitumor activity against lymphatic leukemia P388 cells sensitive to mitomycin C (MMC) was measured as maximal increase in life span of the treated mice at optimal dose of 13 mg/kg; assay type: functional
[7] = tested on: CCRF S-180; assay: Tumor volume of sarcoma 180 cells which were inoculated […] to the axillary region of ddY mice, after treatment; assay type: functional, Mus musculus
[8] = tested on: Mus musculus; assay: In vivo antitumor activity against lymphatic leukemia P388 cells sensitive to mitomycin C (MMC) was measured as maximal increase in life span of the treated mice at optimal dose of 3.1 mg/kg; assay type: functional
[9] = tested on: Mus musculus; assay: In vivo antitumor activity against lymphatic leukemia P388 cells resistant to mitomycin C (MMC) was measured as maximal increase in life span of the treated mice at optimal dose of 50 mg/kg; assay type: functional
[10] = tested on: Mus musculus; assay: In vivo antitumor activity against lymphatic leukemia P388 cells resistant to mitomycin C (MMC) was measured as maximal increase in life span of the treated mice at optimal dose of 3.1 mg/kg; assay type: functional
[11] = tested on: Mus musculus; assay: In vivo antitumor activity against lymphatic leukemia P388 cells resistant to mitomycin C (MMC) was measured as maximal increase in life span of the treated mice at optimal dose of 46 mg/kg; assay type: functional
[12] = tested on: Mus musculus; assay: In vivo antitumor activity against lymphatic leukemia P388 cells sensitive to mitomycin C (MMC) was measured as maximal increase in life span of the treated mice at optimal dose of 0.78 mg/kg; assay type: functional
[13] = tested on: Mus musculus; assay: In vivo antitumor activity against lymphatic leukemia P388 cells resistant to mitomycin C (MMC) was measured as maximal increase in life span of the treated mice at optimal dose of 1.6 mg/kg; assay type: functional
[14] = tested on: Mus musculus; assay: In vivo antitumor activity against lymphatic leukemia P388 cells resistant to mitomycin C (MMC) was measured as maximal increase in life span of the treated mice at optimal dose of 13 mg/kg; assay type: functional

Row | SMILES | IC50 [1] [µM] | further results
1 | CO[C@@]12[C@H](COC(N)=O)C3=C(C(=O)C(CSc4nnnn4C)=C(N)C3=O)N1C[C@@H]1N[C@@H]12 | 0.12 | 
2 | COCC1=C(N)C(=O)C2=C(C1=O)N1C[C@H]3[C@H](N3C)[C@]1(O)[C@H]2COC(N)=O (some centres undefined) | > 82 | 
3 | CO[C@@]12[C@H](COC(N)=O)C3=C(C(=O)C(CSc4ccccc4)=C(N)C3=O)N1C[C@@H]1N[C@@H]12 | 1 | OD [2]: 22 mg/kg; ED50 [3]: 6.1 mg/kg; ILS at 50 mg/kg [4]: 45%
4 | C=CCOCC1=C(N)C(=O)C2=C(C1=O)N1C[C@@H]3N[C@@H]3[C@]1(OC)[C@@H]2COC(N)=O | 5.5 | 
5 | COC1=C(C)C(=O)C2=C(C1=O)[C@@H](COC(N)=O)[C@@]1(OC)[C@H]3N[C@H]3CN21 [MITOMYCIN A] | 0.0024 | 
6 | CO[C@@]12[C@H](COC(N)=O)C3=C(C(=O)C(CSc4ccc(O)cc4)=C(N)C3=O)N1C[C@@H]1N[C@@H]12 | 116 | 
7 | CO[C@@]12[C@H](COC(N)=O)C3=C(C(=O)C(CSc4ccccc4Cl)=C(N)C3=O)N1C[C@@H]1N[C@@H]12 | 7.3 | 
8 | COCC1=C(OC)C(=O)C2=C(C1=O)N1CC3NC3[C@]1(OC)[C@@H]2COC(N)=O (some centres undefined) | 0.12 | 
9 | CO[C@@]12[C@H](COC(N)=O)C3=C(C(=O)C4=C(Nc5ccccc5SC4)C3=O)N1C[C@@H]1N[C@@H]12 | 0.31 | OD [2]: 100 mg/kg; ILS at 25 mg/kg [5]: 48%; ILS at 13 mg/kg [6]: 36%; ED50 [3]: 35 mg/kg
10 | COC(=O)CCSCC1=C(N)C(=O)C2=C(C1=O)N1C[C@@H]3N[C@@H]3[C@]1(OC)[C@@H]2COC(N)=O | 0.97 | OD [2]: 3.1 mg/kg; T/C [7]: 0.63 min; ILS at 3.1 mg/kg [8]: 69%
11 | CO[C@@]12[C@H](COC(N)=O)C3=C(C(=O)C(CSc4nc5ccccc5s4)=C(N)C3=O)N1C[C@@H]1N[C@@H]12 | 0.7 | ILS at 50 mg/kg [9]: 57%; OD [2]: 50 mg/kg; ILS at 13 mg/kg [6]: 40%; ED50 [3]: 36 mg/kg
12 | CO[C@@]12[C@H](COC(N)=O)C3=C(C(=O)C(CSc4ccc(Cl)cc4)=C(N)C3=O)N1C[C@@H]1N[C@@H]12 | 53 | 
13 | COc1ccc(SCC2=C(N)C(=O)C3=C(C2=O)N2C[C@@H]4N[C@@H]4[C@]2(OC)[C@@H]3COC(N)=O)cc1 | 14 | 
14 | CO[C@@]12[C@H](COC(N)=O)C3=C(C(=O)C(CSC4=NCCS4)=C(N)C3=O)N1C[C@@H]1N[C@@H]12 | 0.82 | ILS at 3.1 mg/kg [10]: 64%; OD [2]: 6.3 mg/kg; ED50 [3]: 5.9 mg/kg; ILS at 3.1 mg/kg [8]: 62%
15 | CO[C@@]12[C@H](COC(N)=O)C3=C(C(=O)C(CSc4ncc[nH]4)=C(N)C3=O)N1C[C@@H]1N[C@@H]12 | 92 | 
16 | CO[C@@]12[C@H](COC(N)=O)C3=C(C(=O)C(CSCCO)=C(N)C3=O)N1C[C@@H]1N[C@@H]12 | > 100 | 
17 | CCCCCCCCCCCCSCC1=C(N)C(=O)C2=C(C1=O)N1C[C@@H]3N[C@@H]3[C@]1(OC)[C@@H]2COC(N)=O | 5.5 | 
18 | CO[C@@]12[C@H](COC(N)=O)C3=C(C(=O)C(CSc4cccs4)=C(N)C3=O)N1C[C@@H]1N[C@@H]12 | 4.9 | ILS at 46 mg/kg [11]: > 56%; OD [2]: 46 mg/kg; ED50 [3]: 29 mg/kg
19 | COCC1=C(N)C(=O)C2=C(C1=O)N1CC3NC3[C@]1(OC)[C@@H]2COC(N)=O (some centres undefined) | 2.6 | 
20 | CO[C@@]12[C@H](COC(N)=O)C3=C(C(=O)C(CSC4OC(CO)C(O)C(O)C4O)=C(N)C3=O)N1C[C@@H]1N[C@@H]12 (some centres undefined) | 82 | 
21 | CO[C@@]12[C@H](COC(N)=O)C3=C(C(=O)C4=C(NCCSC4)C3=O)N1C[C@@H]1N[C@@H]12 | 1.3 | 
22 | CO[C@@]12[C@H](COC(N)=O)C3=C(C(=O)C(CSC(C)C)=C(N)C3=O)N1C[C@@H]1N[C@@H]12 | 5.4 | OD [2]: 25 mg/kg; ILS at 25 mg/kg [5]: 30%; ED50 [3]: 8.4 mg/kg; ILS at 50 mg/kg [4]: 58%
23 | CO[C@@]12[C@H](COC(N)=O)C3=C(C(=O)C(CSc4nc5ccccc5o4)=C(N)C3=O)N1C[C@@H]1N[C@@H]12 | 5.1 | 
24 | CO[C@@]12[C@H](COC(N)=O)C3=C(C(=O)C(CS(=O)(=O)C(C)C)=C(N)C3=O)N1C[C@@H]1N[C@@H]12 | > 10 | 

Row | SMILES | IC50 [1] [µM] | further results
25 | COCC1=C(N)C(=O)C2=C(C1=O)N1CC3C(N3C)[C@]1(OC)[C@@H]2COC(N)=O (some centres undefined) | > 100 | 
26 | CCCCOCC1=C(N)C(=O)C2=C(C1=O)N1C[C@@H]3N[C@@H]3[C@]1(OC)[C@@H]2COC(N)=O | 19 | 
27 | CCSCC1=C(N)C(=O)C2=C(C1=O)N1C[C@@H]3N[C@@H]3[C@]1(OC)[C@@H]2COC(N)=O | 2.2 | 
28 | CO[C@@]12[C@H](COC(N)=O)C3=C(C(=O)C(CSc4ccccc4O)=C(N)C3=O)N1C[C@@H]1N[C@@H]12 | 2.2 | ILS at 46 mg/kg [11]: > 67%; OD [2]: 46 mg/kg; ED50 [3]: 22 mg/kg
29 | CO[C@@]12[C@H](COC(N)=O)C3=C(C(=O)C(CSCC(O)CO)=C(N)C3=O)N1C[C@@H]1N[C@@H]12 (some centres undefined) | > 100 | 
30 | COc1ccccc1SCC1=C(N)C(=O)C2=C(C1=O)N1C[C@@H]3N[C@@H]3[C@]1(OC)[C@@H]2COC(N)=O | 2.3 | 
31 | CO[C@@]12[C@H](COC(N)=O)C3=C(C(=O)C(CSc4nnnn4-c4ccccc4)=C(N)C3=O)N1C[C@@H]1N[C@@H]12 | 0.27 | 
32 | CO[C@@]12[C@H](COC(N)=O)C3=C(C(=O)C(CSc4ccccn4)=C(N)C3=O)N1C[C@@H]1N[C@@H]12 | 1.8 | 
33 | CO[C@@]12[C@H](COC(N)=O)C3=C(C(=O)C(CSc4ccc([N+](=O)[O-])cc4)=C(N)C3=O)N1C[C@@H]1N[C@@H]12 | 0.78 | 
34 | CO[C@@]12[C@H](COC(N)=O)C3=C(C(=O)C(CSc4ncccn4)=C(N)C3=O)N1C[C@@H]1N[C@@H]12 | 0.95 | OD [2]: 13 mg/kg; ILS at 0.78 mg/kg [12]: 58%; ILS at 1.6 mg/kg [13]: > 92%; ED50 [3]: 8.9 mg/kg
35 | CO[C@@]12[C@H](COC(N)=O)C3=C(C(=O)C(CSc4nnc(C)s4)=C(N)C3=O)N1C[C@@H]1N[C@@H]12 | 1.1 | 
36 | CO[C@@]12[C@H](COC(N)=O)C3=C(C(=O)C(CSc4nc(C)cc(C)n4)=C(N)C3=O)N1C[C@@H]1N[C@@H]12 | 1.1 | OD [2]: 6.3 mg/kg; ILS at 3.1 mg/kg [8]: 50%
37 | CCCOCC1=C(N)C(=O)C2=C(C1=O)N1C[C@@H]3N[C@@H]3[C@]1(OC)[C@@H]2COC(N)=O | 5.3 | 
38 | CO[C@@]12[C@H](COC(N)=O)C3=C(C(=O)C(CSc4nccn4C)=C(N)C3=O)N1C[C@@H]1N[C@@H]12 | 0.76 | 
39 | CO[C@@]12[C@H](COC(N)=O)C3=C(C(=O)C(CSc4ncccc4O)=C(N)C3=O)N1C[C@@H]1N[C@@H]12 | 0.19 | ILS at 3.1 mg/kg [10]: 26%; OD [2]: 6.3 mg/kg; ED50 [3]: 3.7 mg/kg; ILS at 3.1 mg/kg [8]: 49%
40 | CO[C@@]12[C@H](COC(N)=O)C3=C(C(=O)C(CSc4ccccc4Br)=C(N)C3=O)N1C[C@@H]1N[C@@H]12 | 48 | 
41 | CO[C@@]12[C@H](COC(N)=O)C3=C(C(=O)C(CSCC4CC4)=C(N)C3=O)N1C[C@@H]1N[C@@H]12 | 1.1 | OD [2]: 25 mg/kg; ILS at 13 mg/kg [6]: 43%; ILS at 1.6 mg/kg [13]: > 115%; ED50 [3]: 13 mg/kg
42 | CO[C@@]12[C@H](COC(N)=O)C3=C(C(=O)C(CSC4OC(COC(C)=O)C(OC(C)=O)C(OC(C)=O)C4OC(C)=O)=C(N)C3=O)N1C[C@@H]1N[C@@H]12 (some centres undefined) | 1.1 | OD [2]: 25 mg/kg; ILS at 13 mg/kg [14]: > 143%; ILS at 13 mg/kg [6]: 58%; ED50 [3]: 24 mg/kg
43 | CO[C@@]12[C@H](COC(N)=O)C3=C(C(=O)C(C[S+]([O-])C(C)C)=C(N)C3=O)N1C[C@@H]1N[C@@H]12 (some centres undefined) | > 10 | 
44 | CO[C@@]12[C@H](COC(N)=O)C3=C(C(=O)C(CSc4nc[nH]n4)=C(N)C3=O)N1C[C@@H]1N[C@@H]12 | 6.8 | 
45 | CO[C@@]12[C@H](COC(N)=O)C3=C(C(=O)C(COCc4ccccc4)=C(N)C3=O)N1C[C@@H]1N[C@@H]12 | 5.5 | 
46 | CO[C@@]12[C@H](COC(N)=O)C3=C(C(=O)C(CO)=C(N)C3=O)N1C[C@@H]1N[C@@H]12 | > 29 | 
47 | CO[C@@]12[C@H](COC(N)=O)C3=C(C(=O)C(CSc4ccccc4C(C)C)=C(N)C3=O)N1C[C@@H]1N[C@@H]12 | 27 | 
48 | CO[C@@]12[C@H](COC(N)=O)C3=C(C(=O)C(CSCc4ccccc4)=C(N)C3=O)N1C[C@@H]1N[C@@H]12 | 2.2 | 
